# Laboratory results taken from paper PMC3254186 (Frontiers in Pharmacology, 2011).
# Where a name gives a salt, the structure may show the parent alone.
# Target: T1, Kir1.1 (S44D) (Rattus norvegicus, UniProt P35560, S44D)
# T1 sequence (P35560 1-391 S44D): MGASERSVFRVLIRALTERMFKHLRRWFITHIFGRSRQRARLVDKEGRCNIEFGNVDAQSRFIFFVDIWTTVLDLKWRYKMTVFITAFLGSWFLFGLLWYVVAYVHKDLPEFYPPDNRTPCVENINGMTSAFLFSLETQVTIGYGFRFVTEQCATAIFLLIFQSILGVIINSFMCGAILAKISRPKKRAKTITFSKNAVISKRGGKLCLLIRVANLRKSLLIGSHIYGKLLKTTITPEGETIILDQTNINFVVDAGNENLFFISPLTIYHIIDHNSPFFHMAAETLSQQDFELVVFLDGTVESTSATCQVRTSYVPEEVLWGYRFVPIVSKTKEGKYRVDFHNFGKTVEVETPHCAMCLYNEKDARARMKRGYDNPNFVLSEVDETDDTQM
# Test: Tl+ flux assay, tetracycline-inducible Kir1.1-S44D T-REx-HEK-293 cells
# Format: cell-based
# Details: IC50 Kir1.1, Tl+ flux, mean ± SEM (n = 3)
# Summary of the method: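 Monoclonal C1 T-REx-HEK-293 Kir1.1-S44D cells were grown in DMEM with 10% FBS, penicillin/streptomycin, 5 μg/mL blasticidin S and 250 μg/mL hygromycin. Channel expression was induced overnight with tetracycline. Cells were loaded with FluoZin-2 and pre-treated with test compound from 1:3 serial dilutions. Extracellular Tl+ was then added and fluorescence imaged kinetically at 20–23°C. CRC, mean ± SEM, n = 3.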
row,SMILES,IC50 [µM]
1,"N=c1n(Cc2ccccc2)c2ccccc2n1CC(O)COc1ccc(Cl)cc1Cl (centres unmarked) [Compound 2, 1-(3-benzyl-2-imino-2,3-dihydro-1H-benzo[d]imidazol-1-yl)-3-(2,4-dichlorophenoxy)propan-2-ol]",7.07 ± 2.3
2,"N=c1n(Cc2ccccc2)c2ccccc2n1CC(O)COc1ccc(Cl)cc1 (centres unmarked) [Compound 3, 1-(3-benzyl-2-imino-2,3-dihydro-1H-benzo[d]imidazol-1-yl)-3-(4-chlorophenoxy)propan-2-ol]",6.57 ± 3.8
3,"Cc1cccc(OCC(O)Cn2c(=N)n(Cc3ccccc3)c3ccccc32)c1 (centres unmarked) [Compound 4, 1-(3-benzyl-2-imino-2,3-dihydro-1H-benzo[d]imidazol-1-yl)-3-(m-tolyloxy)propan-2-ol]",11.2 ± 2.8
4,"N=c1n(Cc2ccccc2)c2ccccc2n1CC(O)COc1ccccc1 (centres unmarked) [Compound 5, 1-(3-benzyl-2-imino-2,3-dihydro-1H-benzo[d]imidazol-1-yl)-3-phenoxypropan-2-ol]",11.7 ± 4.1
5,"Cc1ccccc1OCC(O)Cn1c(=N)n(Cc2ccccc2)c2ccccc21 (centres unmarked) [Compound 6, 1-(3-benzyl-2-imino-2,3-dihydro-1H-benzo[d]imidazol-1-yl)-3-(o-tolyloxy)propan-2-ol]",11.9 ± 2.2
6,"N=c1n(Cc2ccccc2)c2ccccc2n1CC(O)COc1cc(F)cc(F)c1 (centres unmarked) [Compound 7, 1-(3-benzyl-2-imino-2,3-dihydro-1H-benzo[d]imidazol-1-yl)-3-(3,5-difluorophenoxy)propan-2-ol]",7.57 ± 2.2
7,"CC(C)c1ccc(OCC(O)Cn2c(=N)n(Cc3ccccc3)c3ccccc32)cc1 (centres unmarked) [Compound 8, 1-(3-benzyl-2-imino-2,3-dihydro-1H-benzo[d]imidazol-1-yl)-3-(4-isopropylphenoxy)propan-2-ol]",6.77 ± 1.7
8,"N=c1n(Cc2ccccc2)c2ccccc2n1CC(O)CN1CCOCC1 (centres unmarked) [Compound 9, 1-(3-benzyl-2-imino-2,3-dihydro-1H-benzo[d]imidazol-1-yl)-3-morpholinopropan-2-ol]",> 100
9,"N=c1n(Cc2ccccc2)c2ccccc2n1CC(O)COc1ccc(Cc2ccccc2)cc1 (centres unmarked) [Compound 10, 1-(3-benzyl-2-imino-2,3-dihydro-1H-benzo[d]imidazol-1-yl)-3-(4-benzylphenoxy)propan-2-ol]",6.13 ± 0.23
10,"N=c1n(Cc2ccccc2)c2ccccc2n1CC(O)COc1ccc(OCc2ccccc2)cc1 (centres unmarked) [Compound 11, 1-(3-benzyl-2-imino-2,3-dihydro-1H-benzo[d]imidazol-1-yl)-3-(4-(benzyloxy)phenoxy)propan-2-ol]",5.23 ± 0.59
11,"N#Cc1ccc(OCC(O)Cn2c(=N)n(Cc3ccccc3)c3ccccc32)cc1 (centres unmarked) [Compound 12, 4-(3-(3-benzyl-2-imino-2,3-dihydro-1H-benzo[d]imidazol-1-yl)-2-hydroxypropoxy)benzonitrile]",15.7 ± 2.1
12,"COc1ccc(OCC(O)Cn2c(=N)n(Cc3ccccc3)c3ccccc32)cc1 (centres unmarked) [Compound 13, 1-(3-benzyl-2-imino-2,3-dihydro-1H-benzo[d]imidazol-1-yl)-3-(4-methoxyphenoxy)propan-2-ol]",12.7 ± 1.2
13,"COc1cccc(OCC(O)Cn2c(=N)n(Cc3ccccc3)c3ccccc32)c1 (centres unmarked) [Compound 14, 1-(3-benzyl-2-imino-2,3-dihydro-1H-benzo[d]imidazol-1-yl)-3-(3-methoxyphenoxy)propan-2-ol]",10.1 ± 2.9
14,"N=c1n(Cc2ccccc2)c2ccccc2n1CC(O)COc1ccccc1Cl (centres unmarked) [Compound 15, 1-(3-benzyl-2-imino-2,3-dihydro-1H-benzo[d]imidazol-1-yl)-3-(2-chlorophenoxy)propan-2-ol]",8.6 ± 1.2
15,"Cc1cc(OCC(O)Cn2c(=N)n(Cc3ccccc3)c3ccccc32)ccc1Br (centres unmarked) [Compound 16, 1-(3-benzyl-2-imino-2,3-dihydro-1H-benzo[d]imidazol-1-yl)-3-(4-bromo-3-methylphenoxy)propan-2-ol]",8.53 ± 1.7
16,"N#Cc1ccc(F)c(OCC(O)Cn2c(=N)n(Cc3ccccc3)c3ccccc32)c1 (centres unmarked) [Compound 17, 3-(3-(3-benzyl-2-imino-2,3-dihydro-1H-benzo[d]imidazol-1-yl)-2-hydroxypropoxy)-4-fluorobenzonitrile]",8.27 ± 0.29
17,"N=c1n(Cc2ccccc2)c2ccccc2n1CC(O)COc1cccc(Cl)c1 (centres unmarked) [Compound 18, 1-(3-benzyl-2-imino-2,3-dihydro-1H-benzo[d]imidazol-1-yl)-3-(3-chlorophenoxy)propan-2-ol]",11.7 ± 2.1
18,"N#Cc1cc(F)cc(OCC(O)Cn2c(=N)n(Cc3ccccc3)c3ccccc32)c1 (centres unmarked) [Compound 19, 3-(3-(3-benzyl-2-imino-2,3-dihydro-1H-benzo[d]imidazol-1-yl)-2-hydroxypropoxy)-5-fluorobenzonitrile]",14.3 ± 1.5
19,"Cc1cc(C)cc(OCC(O)Cn2c(=N)n(Cc3ccccc3)c3ccccc32)c1 (centres unmarked) [Compound 20, 1-(3-benzyl-2-imino-2,3-dihydro-1H-benzo[d]imidazol-1-yl)-3-(3,5-dimethylphenoxy)propan-2-ol]",16 ± 2
20,"COc1ccccc1OCC(O)Cn1c(=N)n(Cc2ccccc2)c2ccccc21 (centres unmarked) [Compound 21, 1-(3-benzyl-2-imino-2,3-dihydro-1H-benzo[d]imidazol-1-yl)-3-(2-methoxyphenoxy)propan-2-ol]",19.3 ± 1.5
21,"N=c1n(Cc2ccc(Cl)cc2)c2ccccc2n1CC(O)COc1ccccc1 (centres unmarked) [Compound 22, 1-(3-(4-chlorobenzyl)-2-imino-2,3-dihydro-1H-benzo[d]imidazol-1-yl)-3-phenoxypropan-2-ol]",14.7 ± 2.1
22,"N=c1n(Cc2ccc(Cl)cc2)c2ccccc2n1CC(O)COc1ccc(Cl)cc1 (centres unmarked) [Compound 23, 1-(3-(4-chlorobenzyl)-2-imino-2,3-dihydro-1H-benzo[d]imidazol-1-yl)-3-(4-chlorophenoxy)propan-2-ol]",6.53 ± 3.9
23,"COc1cccc(Cn2c(=N)n(CC(O)COc3ccc(C)cc3)c3ccccc32)c1 (centres unmarked) [Compound 24, 1-(2-imino-3-(3-methoxybenzyl)-2,3-dihydro-1H-benzo[d]imidazol-1-yl)-3-(p-tolyloxy)propan-2-ol]",13.7 ± 4.4
24,"Cc1ccc(OCC(O)Cn2c(=N)n(C)c3ccccc32)cc1 (centres unmarked) [Compound 25, 1-(2-imino-3-methyl-2,3-dihydro-1H-benzo[d]imidazol-1-yl)-3-(p-tolyloxy)propan-2-ol]",13 ± 2.6
25,"Cn1c(=N)n(CC(O)COc2ccc(C(F)(F)F)cc2)c2ccccc21 (centres unmarked) [Compound 26, 1-(2-imino-3-methyl-2,3-dihydro-1H-benzo[d]imidazol-1-yl)-3-(4-(trifluoromethyl)phenoxy)propan-2-ol]",6.97 ± 2

# Target: T2, Kir7.1-M125R (Homo sapiens, UniProt O60928, M125R)
# T2 sequence (O60928 1-360 M125R): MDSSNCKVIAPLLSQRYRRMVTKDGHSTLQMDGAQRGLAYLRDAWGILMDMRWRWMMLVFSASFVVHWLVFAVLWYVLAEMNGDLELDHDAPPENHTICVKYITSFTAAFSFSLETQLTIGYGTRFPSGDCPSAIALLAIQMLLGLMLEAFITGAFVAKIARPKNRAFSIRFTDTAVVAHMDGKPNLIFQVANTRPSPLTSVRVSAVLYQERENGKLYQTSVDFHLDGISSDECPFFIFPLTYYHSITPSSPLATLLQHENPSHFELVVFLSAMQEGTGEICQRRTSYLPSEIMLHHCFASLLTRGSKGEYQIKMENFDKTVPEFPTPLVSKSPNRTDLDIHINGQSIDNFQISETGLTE
# Test: Tl+ flux assay, polyclonal Kir7.1-M125R T-REx-HEK-293 cells
# Format: cell-based
# Details: not given
row,SMILES,activity toward Kir7.1
1,"N=c1n(Cc2ccccc2)c2ccccc2n1CC(O)CN1CCOCC1 (centres unmarked) [Compound 9, 1-(3-benzyl-2-imino-2,3-dihydro-1H-benzo[d]imidazol-1-yl)-3-morpholinopropan-2-ol]",lost activity
2,"N=c1n(Cc2ccccc2)c2ccccc2n1CC(O)COc1ccc(OCc2ccccc2)cc1 (centres unmarked) [Compound 11, 1-(3-benzyl-2-imino-2,3-dihydro-1H-benzo[d]imidazol-1-yl)-3-(4-(benzyloxy)phenoxy)propan-2-ol]",lost activity

# Test system: Kir1.1
# Test: not given
# Details: read-out: Kir1.1 inhibitor potency; ref Lewis et al., [2009]; cited from earlier work
row,SMILES,IC50 [µM]
1,"O=[N+]([O-])c1ccc(CN2CCOCCOCCN(Cc3ccc([N+](=O)[O-])cc3)CCOCC2)cc1 [VU590, 7,13-bis[(4-nitrophenyl)methyl]-1,4,10-trioxa-7,13-diazacyclopentadecanedihydrochloride]",~0.3

# Test system: Kir7.1
# Test: not given
# Details: read-out: IC50 Kir7.1; ref Lewis et al., [2009]; cited from earlier work
row,SMILES,IC50 [µM]
1,"O=[N+]([O-])c1ccc(CN2CCOCCOCCN(Cc3ccc([N+](=O)[O-])cc3)CCOCC2)cc1 [VU590, 7,13-bis[(4-nitrophenyl)methyl]-1,4,10-trioxa-7,13-diazacyclopentadecanedihydrochloride]",~8
